Converted amounts (≈) assume the structure as drawn.
Key:
Assay type in all cases: functional
[1] = test system: Campylobacter coli; assay: Antibacterial activity against Campylobacter coli by NCCLS agar doubling dilution method
How it was run: (§1)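 MICs by agar doubling dilution following the NCCLS (CLSI) Campylobacter Working Group procedure, applied to ampicillin- and amoxicillin-resistant isolates from UK chicken flocks (2000–2006). C. jejuni NCTC 11168 and C. coli NCTC 11366 served as control strains. Resistance was called at an ampicillin cutoff of 8 μg/ml. Other agents were judged against Enterobacteriaceae guidelines (BSAC, CLSI).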

[2] = test system: Campylobacter jejuni; assay: Antibacterial activity against Campylobacter jejuni by NCCLS agar doubling dilution method; how it was run: as §1
[3] = test system: Campylobacter jejuni; assay: Antibacterial activity against bla gene-positive and nitrocefin reaction-positive beta-lactamase harboring Campylobacter jejuni isolate P286 by NCCLS agar doubling dilution method
How it was run: (§2)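 MICs by agar doubling dilution per the NCCLS (now CLSI) Campylobacter Working Group method. Isolates came from UK chicken flocks (feces, ceca or farm environment), 2000–2006. C. jejuni NCTC 11168 and C. coli NCTC 11366 served as control strains. The ampicillin resistance cutoff was 8 μg/ml; BSAC/CLSI Enterobacteriaceae guidelines were used for other agents.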

[4] = test system: Campylobacter jejuni; assay: Antibacterial activity against Campylobacter jejuni isolate P1093 harboring blaOXA-61::cat gene by NCCLS agar doubling dilution method
How it was run: (§3)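 Agar doubling dilution MICs (NCCLS/CLSI Campylobacter Working Group method) against Cj0299-inactivated mutants. Mutants were made by transforming the C. jejuni isolate with pCI and selecting on Mueller-Hinton agar with 10 μg/ml chloramphenicol for 3–5 days. Chromosomal insertion was confirmed by PCR with Cj0299 and cat primers.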

[5] = test system: Campylobacter jejuni; assay: Antibacterial activity against Campylobacter jejuni assessed as resistant isolates by NCCLS agar doubling dilution method
How it was run: (§4)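 MICs by agar doubling dilution following the NCCLS (CLSI) Campylobacter Working Group procedure, with C. jejuni NCTC 11168 and C. coli NCTC 11366 as controls. Isolates came from UK chicken flocks, 2000–2006. Isolates were designated resistant at an ampicillin cutoff of 8 μg/ml. Enterobacteriaceae guidelines (BSAC, CLSI) were used as reference for the other agents.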

[6] = test system: Campylobacter jejuni; assay: Antibacterial activity against bla gene-positive and nitrocefin reaction-positive beta-lactamase harboring Campylobacter jejuni isolate P285 by NCCLS agar doubling dilution method; how it was run: as §2
[7] = test system: Campylobacter jejuni; assay: Antibacterial activity against bla gene-negative and nitrocefin reaction-positive beta-lactamase harboring Campylobacter jejuni isolate P843 by NCCLS agar doubling dilution method
How it was run: (§5)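 MICs of β-lactams by agar doubling dilution following the NCCLS (CLSI) Campylobacter Working Group procedure, with C. jejuni NCTC 11168 and C. coli NCTC 11366 as controls. Isolates were from UK poultry flocks. β-Lactamase status was set by Cj0299 PCR (281-bp amplimer) and by a nitrocefin colour change of sonicated lysate within 5 min, or within 30 min on repeat.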

[8] = test system: Campylobacter jejuni; assay: Antibacterial activity against bla gene-positive and nitrocefin reaction-positive beta-lactamase harboring Campylobacter jejuni isolate P305 by NCCLS agar doubling dilution method; how it was run: as §2
[9] = test system: Campylobacter jejuni; assay: Antibacterial activity against Campylobacter jejuni isolate P270 harboring blaOXA-61::cat gene by NCCLS agar doubling dilution method
[10] = test system: Campylobacter jejuni; assay: Antibacterial activity against bla gene-positive and nitrocefin reaction-positive beta-lactamase harboring Campylobacter jejuni isolate P1650 by NCCLS agar doubling dilution method; how it was run: as §5
[11] = test system: Campylobacter jejuni; assay: Antibacterial activity against bla gene-positive and nitrocefin reaction-positive beta-lactamase harboring Campylobacter jejuni isolate P316 by NCCLS agar doubling dilution method; how it was run: as §2
[12] = test system: Campylobacter jejuni; assay: Antibacterial activity against bla gene-negative and nitrocefin reaction-negative beta-lactamase harboring Campylobacter jejuni isolate P850 by NCCLS agar doubling dilution method; how it was run: as §5
[13] = test system: Campylobacter jejuni; assay: Antibacterial activity against bla gene-positive and nitrocefin reaction-positive beta-lactamase harboring Campylobacter jejuni isolate P1618 by NCCLS agar doubling dilution method; how it was run: as §5
[14] = test system: Campylobacter coli; assay: Antibacterial activity against bla-positive and beta-lactamase-weakly positive Campylobacter coli isolate P1627 by NCCLS agar doubling dilution method; how it was run: as §2
[15] = test system: Campylobacter jejuni; assay: Antibacterial activity against bla gene-positive and nitrocefin reaction-positive beta-lactamase harboring Campylobacter jejuni isolate P1730 by NCCLS agar doubling dilution method; how it was run: as §2
[16] = test system: Campylobacter jejuni; assay: Antibacterial activity against bla gene-negative and nitrocefin reaction-negative beta-lactamase harboring Campylobacter jejuni isolate P1962 by NCCLS agar doubling dilution method; how it was run: as §5
[17] = test system: Campylobacter jejuni; assay: Antibacterial activity against bla gene-negative and nitrocefin reaction-negative beta-lactamase harboring Campylobacter jejuni isolate P835 by NCCLS agar doubling dilution method; how it was run: as §5
[18] = test system: Campylobacter jejuni; assay: Antibacterial activity against bla gene-positive and nitrocefin reaction-positive beta-lactamase harboring Campylobacter jejuni isolate P1093 by NCCLS agar doubling dilution method; how it was run: as §5
[19] = test system: Campylobacter jejuni; assay: Antibacterial activity against bla gene-positive and nitrocefin reaction-positive beta-lactamase harboring Campylobacter jejuni isolate P790 by NCCLS agar doubling dilution method; how it was run: as §2
[20] = test system: Campylobacter coli; assay: Antibacterial activity against bla gene-positive and nitrocefin reaction-positive beta-lactamase harboring Campylobacter coli isolate P1826 by NCCLS agar doubling dilution method; how it was run: as §5
[21] = test system: Campylobacter jejuni; assay: Antibacterial activity against bla gene-negative and nitrocefin reaction-positive beta-lactamase harboring Campylobacter jejuni isolate P854 by NCCLS agar doubling dilution method; how it was run: as §5
[22] = test system: Campylobacter jejuni; assay: Antibacterial activity against bla gene-positive and nitrocefin reaction-negative beta-lactamase harboring Campylobacter jejuni isolate P1699 by NCCLS agar doubling dilution method; how it was run: as §5
[23] = test system: Campylobacter jejuni; assay: Antibacterial activity against bla gene-positive and nitrocefin reaction-negative beta-lactamase harboring Campylobacter jejuni isolate P1698 by NCCLS agar doubling dilution method; how it was run: as §5
[24] = test system: Campylobacter coli; assay: Antibacterial activity against Campylobacter coli assessed as resistant isolates by NCCLS agar doubling dilution method; how it was run: as §4
[25] = test system: Campylobacter coli; assay: Antibacterial activity against bla gene-positive and nitrocefin reaction-positive beta-lactamase harboring Campylobacter coli isolate P321 by NCCLS agar doubling dilution method; how it was run: as §5
[26] = test system: Campylobacter jejuni; assay: Antibacterial activity against bla gene-positive and nitrocefin reaction-positive beta-lactamase harboring Campylobacter jejuni isolate P338 by NCCLS agar doubling dilution method; how it was run: as §2
[27] = test system: Campylobacter jejuni; assay: Antibacterial activity against bla gene-positive and nitrocefin reaction-negative beta-lactamase harboring Campylobacter jejuni NCTC 11168 by NCCLS agar doubling dilution method; how it was run: as §5
[28] = test system: Campylobacter jejuni; assay: Antibacterial activity against Campylobacter jejuni isolate P338 harboring blaOXA-61::cat gene by NCCLS agar doubling dilution method; how it was run: as §3

## CC1(C)S[C@@H]2[C@H](NC(=O)[C@H](N)c3ccccc3)C(=O)N2[C@H]1C(=O)O [AMPICILLIN]
[1]
  MIC50: 64 µg/mL (≈ 183 µM)
  MIC90: 128 µg/mL (≈ 366 µM)
[2]
  MIC50: 64 µg/mL (≈ 183 µM)
  MIC90: 128 µg/mL (≈ 366 µM)
[3]
  MIC: 64 µg/mL (≈ 183 µM)
[4]
  MIC: 2 µg/mL (≈ 5.72 µM)
[5]
  Activity: 47.5%
[6]
  MIC: 64 µg/mL (≈ 183 µM)
[7]
  MIC: 32 µg/mL (≈ 91.6 µM)
[8]
  MIC: 64 µg/mL (≈ 183 µM)
[9]
  MIC: 0.5 µg/mL (≈ 1.43 µM)
[10]
  MIC: 64 µg/mL (≈ 183 µM)
[11]
  MIC: 64 µg/mL (≈ 183 µM)
[12]
  MIC: 32 µg/mL (≈ 91.6 µM)
[13]
  MIC: 64 µg/mL (≈ 183 µM)
[14]
  MIC: 32 µg/mL (≈ 91.6 µM)
[15]
  MIC: 64 µg/mL (≈ 183 µM)
[16]
  MIC: 2 µg/mL (≈ 5.72 µM)
[17]
  MIC: 2 µg/mL (≈ 5.72 µM)
[18]
  MIC: 128 µg/mL (≈ 366 µM)
[19]
  MIC: 64 µg/mL (≈ 183 µM)
[20]
  MIC: 128 µg/mL (≈ 366 µM)
[21]
  MIC: 128 µg/mL (≈ 366 µM)
[22]
  MIC: 64 µg/mL (≈ 183 µM)
[23]
  MIC: 128 µg/mL (≈ 366 µM)
[24]
  Activity: 67.4%
[25]
  MIC: 128 µg/mL (≈ 366 µM)
[26]
  MIC: 64 µg/mL (≈ 183 µM)
[27]
  MIC: 4 µg/mL (≈ 11.4 µM)
[28]
  MIC: 2 µg/mL (≈ 5.72 µM)

— ChEMBL document CHEMBL1649560, “Beta-lactamase-mediated beta-lactam resistance in Campylobacter species: prevalence of Cj0299 (bla OXA-61) and evidence for a novel beta-Lactamase in C. jejuni” (2009)
